# Calls of active or inactive are those of the source.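 The calls were made as follows, unless noted: active = viability at or under a set limit in both replicates, limit being median viability minus 3 SD (cut at about 48% in these data, passing the limit was not always enough); inconclusive = at or under the limit in just one replicate; inactive = at or above the limit in both replicates.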
# Tests used:
# [1] = reducers of endogenous Her2 protein level, primary screen, SKBR3 breast tumor cells, AlphaScreen, ATP viability (AID 461;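 active = Her2 level under about 52% in both replicate screens, with viability over 70% of control, limit read from the data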;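 as to Her2 level: lower value means less Her2 protein in the cells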;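 as to viability: percent of carrier control wells set as 100% viability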); conditions: 18-24 h, measured here: SKBR3 viability, ATP luminescence, at 10 µM
# [2] = target: Receptor tyrosine-protein kinase erbB-2 (Homo sapiens) (UniProt P04626); test: as above; conditions: 18-24 h, at 10 µM, stronger effect = lower value
# Chain of Receptor tyrosine-protein kinase erbB-2 (Homo sapiens) (P04626 whole entry, looked up): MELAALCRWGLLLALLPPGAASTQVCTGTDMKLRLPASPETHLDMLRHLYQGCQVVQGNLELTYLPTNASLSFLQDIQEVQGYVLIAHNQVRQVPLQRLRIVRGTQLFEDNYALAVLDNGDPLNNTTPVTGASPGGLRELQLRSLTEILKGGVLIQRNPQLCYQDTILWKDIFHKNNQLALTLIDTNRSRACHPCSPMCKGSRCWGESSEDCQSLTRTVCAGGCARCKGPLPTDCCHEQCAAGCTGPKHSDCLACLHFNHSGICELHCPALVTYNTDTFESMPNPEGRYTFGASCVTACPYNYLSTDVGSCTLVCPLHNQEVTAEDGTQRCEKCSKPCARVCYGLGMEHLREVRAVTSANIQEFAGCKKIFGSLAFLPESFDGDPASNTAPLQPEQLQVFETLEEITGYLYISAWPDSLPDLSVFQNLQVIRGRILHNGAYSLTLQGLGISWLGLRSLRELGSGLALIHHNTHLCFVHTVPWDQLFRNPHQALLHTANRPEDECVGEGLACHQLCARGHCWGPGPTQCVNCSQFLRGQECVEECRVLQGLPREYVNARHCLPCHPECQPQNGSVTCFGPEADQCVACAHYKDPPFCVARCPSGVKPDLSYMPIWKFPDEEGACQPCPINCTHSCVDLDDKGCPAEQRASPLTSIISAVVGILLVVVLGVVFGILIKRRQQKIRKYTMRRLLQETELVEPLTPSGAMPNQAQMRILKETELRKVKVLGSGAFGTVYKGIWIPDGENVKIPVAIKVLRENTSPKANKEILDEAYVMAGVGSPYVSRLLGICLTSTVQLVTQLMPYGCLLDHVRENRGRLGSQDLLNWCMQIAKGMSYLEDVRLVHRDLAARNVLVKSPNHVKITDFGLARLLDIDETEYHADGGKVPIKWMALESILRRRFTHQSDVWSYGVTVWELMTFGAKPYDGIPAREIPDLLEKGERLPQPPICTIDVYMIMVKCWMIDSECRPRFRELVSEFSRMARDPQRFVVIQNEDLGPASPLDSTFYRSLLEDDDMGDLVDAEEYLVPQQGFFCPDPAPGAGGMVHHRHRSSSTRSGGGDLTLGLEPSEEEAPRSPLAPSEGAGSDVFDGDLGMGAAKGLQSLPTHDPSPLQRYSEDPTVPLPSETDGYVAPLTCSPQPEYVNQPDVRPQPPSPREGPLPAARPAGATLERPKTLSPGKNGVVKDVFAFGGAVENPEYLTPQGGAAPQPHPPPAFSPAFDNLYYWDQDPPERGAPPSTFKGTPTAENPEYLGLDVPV
# [3] = SK-BR-3 cell growth inhibitors, pilot screen, 24 h, human (AID 572;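 active = viability at or below 10% of carrier control in both of two separate runs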;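 also: compound exposure lasted between 18 and 24 h rather than exactly 24 h; 100% = carrier-treated control wells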); conditions: SK-BR-3 viability, CellTiter-Glo luminescence, at 10 µM, stronger effect = lower value
# [4] = HUVEC growth inhibition – cell-based, human, primary screen (AID 575;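 active = viability at or below 30% in both replicate assays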;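 also: 100% = median of untreated cell wells with 0.1% DMSO on each plate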); conditions: HUVEC proliferation, CellTiter-Glo luminescence, 72 h; at 10 µM; stronger effect = lower value
# Summary of the method: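 Test system: primary human umbilical vein endothelial cells. Quantity: 1250 cells/well. Compound: single 10 µM dose, 0.1% DMSO, from 5x medium stock. Timing: 72 h treatment at 37 °C. Detection: ATP-based CellTiter-Glo luminescent read. Benchmarks: vehicle and MePR control wells. Format: 384-well plates coated with collagen.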
# [5] = growth inhibitors of H69AR lung tumor, primary screen, human, duplicate replicates (AID 580); conditions: H69AR lung tumor cells viability, ATP luminescence, 72 h; at 10 µM; stronger effect = lower value;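 also: 100% = mean luminescence of untreated wells and 0% = no signal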
# [6] = reversal of MRP1-mediated doxorubicin resistance, pilot screen, H69AR cells, doxorubicin co-treatment (AID 601;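 active = viability loss from added drug above about 55%, and viability with drug at most 40%, in both replicates, limit read from the data, passing the limit was not always enough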); conditions: CellTiter-Glo, 72 h, at 10 µM; for differential viability (reversal): stronger effect = higher value
# [7] = 384-well plate pilot, post-Golgi transport modulator project, inhibition of yeast transport mutant growth (AID 636; in the data active = inhibition above about 31%); conditions: absorbance 615 nm, about 18 h, stronger effect = higher value
# [8] = growth suppression of yeast trafficking mutant, preliminary HTS, modulators of trafficking downstream of Golgi apparatus project, 1536-format plate, OD 615 nm (AID 637; in the data active = inhibition above about 30%); conditions: yeast transport mutant growth, absorbance 615 nm, 18 h; stronger effect = higher value
# [9] = H69AR cells + 2 uM doxorubicin, measured here: viability with 2 uM doxorubicin, stronger effect = lower value
# [10] = H69AR cells, compound alone cytotoxicity
Structure (SMILES),viability [1],Her2 level [2],viability [3],viability [4],viability [5],differential viability (reversal) ([6]; H69AR cells + 2 uM doxorubicin),"viability [6, 9]","viability [6, 10]",inhibition [7],inhibition [8]
O=C(Cn1nnc2ccccc2c1=O)NC1CCCc2ccccc21 (stereo not given),77%,97.5% (inactive),77% (inactive),101% (inactive),103% (inactive),7.25% (inactive),95.4%,103%,-2.67% (inactive),4.68% (inactive)
Cc1ccc(-c2nnc(N(C)C(=O)c3ccccn3)s2)cn1,133%,94.5% (inactive),133% (inactive),90.9% (inactive),103% (inactive),20.9% (inactive),82.3%,103%,-6.85% (inactive),-4.6% (inactive)
FC(F)(F)c1nnc2ccc(NCn3nnc4ccccc43)nn12,102%,89.5% (inactive),102% (inactive),83.1% (inactive),92.9% (inactive),4.94% (inactive),88%,92.9%,-4.61% (inactive),-1.75% (inactive)
O=C(COC(=O)C12CC3CC(CC(O)(C3)C1)C2)N1CCN(S(=O)(=O)c2ccc(Cl)cc2)CC1,87.5%,85.5% (inactive),87.5% (inactive),107% (inactive),83.6% (inactive),-7.7% (inactive),91.3%,83.6%,-3.33% (inactive),-4.17% (inactive)
CCn1cc(C(=O)NCCCOC)c(=O)c2cc(S(=O)(=O)N(C)C3CCCCC3)ccc21,87%,114% (inactive),87% (inactive),101% (inactive),90.8% (inactive),-13% (inactive),104%,90.8%,-0.9% (inactive),-5.33% (inactive)
COCCCNC(=O)c1ccc2c(c1)OCO2,96.5%,93.5% (inactive),96.5% (inactive),89.9% (inactive),89.8% (inactive),-1.48% (inactive),91.3%,89.8%,-2.76% (inactive),5.74% (inactive)
Cc1ccc(N2CC(C(=O)N3CCN(C(=O)c4ccco4)CC3)CC2=O)cc1 (stereo not given),96.5%,91% (inactive),96.5% (inactive),104% (inactive),96.1% (inactive),-1.97% (inactive),98.1%,96.1%,0.39% (inactive),-1.29% (inactive)
CC(Oc1ccccc1)C(=O)NC1CCN(Cc2ccccc2)CC1 (stereo not given),93%,83% (inactive),93% (inactive),90.7% (inactive),93.5% (inactive),7.39% (inactive),86.1%,93.5%,-5.6% (inactive),3.65% (inactive)
CC1Cc2nc(SCC(=O)Nc3ccccc3F)n(C)c(=O)c2S1 (stereo not given),104%,89.5% (inactive),104% (inactive),92.4% (inactive),93.5% (inactive),-0.345% (inactive),93.8%,93.5%,-7.95% (inactive),4.29% (inactive)
CCOc1ccc2c(c1)sc1nc(C(=O)OC)cc(=O)n12,94%,84% (inactive),94% (inactive),104% (inactive),84.8% (inactive),-0.545% (inactive),85.4%,84.8%,-6.49% (inactive),-6% (inactive)
O=c1c2nnn(Cc3ccccc3)c2ncn1-c1ccccc1,103%,90.5% (inactive),103% (inactive),111% (inactive),108% (inactive),5.12% (inactive),103%,108%,-6.27% (inactive),4.1% (inactive)
CCOC(=O)c1cc2cc(F)ccc2nc1C,103%,112% (inactive),103% (inactive),120% (inactive),108% (inactive),20.9% (inactive),87.1%,108%,-0.93% (inactive),-5.9% (inactive)
CC(C)CNC(=O)C1C2C=CC(C2)C1C(=O)O (stereo not given),96%,96% (inactive),96% (inactive),108% (inactive),111% (inactive),9.12% (inactive),102%,111%,-1.33% (inactive),-1.77% (inactive)
Cc1cccn2c(=O)c3cc(C#N)c(=O)n(CCCN4CCOCC4)c3nc12,88.5%,85% (inactive),88.5% (inactive),99.8% (inactive),102% (inactive),20% (inactive),82.2%,102%,-3.51% (inactive),1.83% (inactive)
COc1ccc(-c2cc(O)cc(O)c2)cc1,108%,89.5% (inactive),108% (inactive),71.7% (inactive),87.6% (inactive),7.77% (inactive),79.9%,87.6%,-8.24% (inactive),4.26% (inactive)
CCOc1ccc(S(=O)(=O)n2nc(C)cc2C)c2ccccc12,83.5%,89.5% (inactive),83.5% (inactive),71.2% (inactive),79.7% (inactive),2.17% (inactive),77.6%,79.7%,-1.03% (inactive),2% (inactive)

Structure (SMILES),viability [1],Her2 level [2],viability [3],viability [4],viability [5],differential viability (reversal) ([6]; H69AR cells + 2 uM doxorubicin),"viability [6, 9]","viability [6, 10]",inhibition [7],inhibition [8]
COc1ccc(-c2nc3c(c(=O)n(C)c(=O)n3C)n2CC2CC(c3ccccc3)=NO2)cc1OC (stereo not given),85.5%,85% (inactive),85.5% (inactive),63.4% (inactive),6.03% (active),1.44% (inactive),4.58%,6.03%,-6.76% (inactive),2.22% (inactive)
CC(C)(C)NC(=O)C(c1ccco1)N(C(=O)Cn1nnc(-c2ccc(F)cc2)n1)c1ccccc1F (stereo not given),99%,84% (inactive),99% (inactive),96% (inactive),99.3% (inactive),-11% (inactive),110%,99.3%,-5.54% (inactive),21.8% (inactive)
N#CC1(c2ccccc2)CCC(=NO)CC1 (stereo not given),106%,91.5% (inactive),106% (inactive),90.2% (inactive),98.1% (inactive),1.23% (inactive),96.8%,98.1%,-3.7% (inactive),-2.06% (inactive)
CC(=O)N(c1ccc(N(C(C)=O)S(=O)(=O)c2cccs2)cc1)S(=O)(=O)c1cccs1,90%,104% (inactive),90% (inactive),85% (inactive),86% (inactive),-22.3% (inactive),108%,86%,-1.18% (inactive),1.15% (inactive)
CNC(=O)Nc1cccc(C(F)(F)F)c1,105%,82.5% (inactive),105% (inactive),93% (inactive),93.6% (inactive),-6.37% (inactive),100%,93.6%,-4.08% (inactive),0% (inactive)
COC(=O)c1cc(OC)c(OC)cc1NC(=O)CCC1CCCC1,103%,95% (inactive),103% (inactive),88.8% (inactive),102% (inactive),-3.46% (inactive),106%,102%,0.39% (inactive),9.05% (inactive)
O=C(Nc1ccc(OC(=O)c2ccco2)cc1)c1ccco1,96.5%,99.5% (inactive),96.5% (inactive),103% (inactive),85.3% (inactive),-10.4% (inactive),95.7%,85.3%,-5.73% (inactive),-10.5% (inactive)
CCOC(=O)CSC1=Nc2ccccc2C2=NC(CC(=O)NCc3ccc(OC)cc3)C(=O)N12 (stereo not given),117%,89% (inactive),117% (inactive),83% (inactive),99.7% (inactive),2.4% (inactive),97.3%,99.7%,-4.21% (inactive),-1.27% (inactive)
Cc1oc2cc(O)ccc2c(=O)c1-c1cnn(-c2ccccc2)c1,93.5%,90% (inactive),93.5% (inactive),85% (inactive),96.5% (inactive),-1.5% (inactive),98%,96.5%,-5.13% (inactive),13.3% (inactive)
CN(C)c1nc(Nc2ccc(Cl)cc2)nc(OCC#N)n1,105%,80.5% (inactive),105% (inactive),63.2% (inactive),81.8% (inactive),-14.6% (inactive),96.3%,81.8%,-0.26% (inactive),11% (inactive)
CCN(Cc1cc2ccccc2[nH]c1=O)S(=O)(=O)c1ccccc1,110%,112% (inactive),110% (inactive),98.4% (inactive),87.1% (inactive),-12.7% (inactive),99.8%,87.1%,-4.59% (inactive),-2.38% (inactive)
O=C(COc1ccc(F)cc1Br)N1CCc2ccccc21,97.5%,100% (inactive),97.5% (inactive),77.3% (inactive),75.3% (inactive),-6% (inactive),81.3%,75.3%,-1.43% (inactive),-0.33% (inactive)
O=C(NCc1cccnc1)c1ccc2c(c1)OCO2,74%,102% (inactive),74% (inactive),105% (inactive),89.7% (inactive),-16.9% (inactive),107%,89.7%,-1.35% (inactive),-9.18% (inactive)
CCn1c2ccccc2c2cc(NC(=O)CSc3nnc(C4CC4)n3Cc3ccco3)ccc21,104%,88% (inactive),104% (inactive),75.5% (inactive),79% (inactive),-16.2% (inactive),95.2%,79%,-6.45% (inactive),-3.17% (inactive)
O=C(c1ccccc1Cl)N1CCc2ccccc2C1,97%,75% (inactive),97% (inactive),97.1% (inactive),83% (inactive),1.55% (inactive),81.5%,83%,-8.49% (inactive),-5.4% (inactive)
O=C(c1ccccc1F)N1CCN(Cc2cccc(Cl)c2)CC1,101%,104% (inactive),101% (inactive),107% (inactive),100% (inactive),16.8% (inactive),83.6%,100%,-5.32% (inactive),-2.86% (inactive)
